{
  "source": "ChEMBL document CHEMBL3813669",
  "about": "“Synthesis and in vitro evaluation of hydrazinyl phthalazines against malaria parasite, Plasmodium falciparum” (Bioorg Med Chem Lett, 2016)",
  "key": {"Plasmodium falciparum [1]": {"tested_on": "Plasmodium falciparum", "test": "Antiplasmodial activity against Plasmodium falciparum 3D7 trophozoite stage infected in human RBCs assessed as reduction in parasitemia at 1 to 100 uM after 48 hrs by Hoechst-3342 staining based flow cytometric analysis", "assay_type": "functional, organism-based", "method_in_brief": "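3D7 parasites at trophozoite stage (~30 hpi) were exposed to 1, 20 and 100 μM compound, with DMSO-treated negative control. Parasitemia was read by flow cytometry after 48 h.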"}, "[2]": {"test": "Selectivity index, ratio of IC50 for MDCK cells to IC50 for Plasmodium falciparum 3D7", "method_in_brief": "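Ratio computed as […]. The 3D7 IC50 came from trophozoite-stage parasites (~24-26 hpi) incubated 48 h with 1.6-100 μM compound, with DMSO and chloroquine controls. The MDCK IC50 came from the MTT assay tested up to 200 μM.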"}, "MDCK": {"tested_on": "MDCK", "test": "Cytotoxicity against MDCK cells assessed as cell viability measured after overnight incubation by MTT assay", "assay_type": "cell-based", "details": "Canis lupus familiaris", "method_in_brief": "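MDCK cells were tested by MTT viability assay at compound concentrations up to 200 μM, alongside controls.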"}, "Plasmodium falciparum [3]": {"tested_on": "Plasmodium falciparum", "test": "Antiplasmodial activity against chloroquine-resistant Plasmodium falciparum K1 infected in human RBCs assessed as reduction in parasitemia after 48 hrs by Hoechst-3342 staining based flow cytometric analysis", "assay_type": "functional, organism-based", "details": "K1, 48 h", "method_in_brief": "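The K1 strain was screened across a 0–100 μM compound range alongside 3D7, and IC50 values were derived from parasitemia. Giemsa-stained smears from representative experiments were also examined by microscopy for parasite phenotype.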"}, "Plasmodium falciparum [4]": {"tested_on": "Plasmodium falciparum", "test": "Antiplasmodial activity against Plasmodium falciparum 3D7 trophozoite stage infected in human RBCs assessed as reduction in parasitemia after 48 hrs by Hoechst-3342 staining based flow cytometric analysis", "assay_type": "functional, organism-based", "details": "3D7, 48 h", "method_in_brief": "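Trophozoite-stage 3D7 parasites (~24–26 hpi) were exposed to 1.6 μM to 100 μM compound for 48 h, with DMSO-treated parasites as negative control and chloroquine as positive control. Parasitemia was read by flow cytometry, and IC50 was estimated from the concentration series.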"}, "Plasmodium falciparum [5]": {"tested_on": "Plasmodium falciparum", "test": "Antiplasmodial activity against Plasmodium falciparum 3D7 infected in human RBCs assessed as inhibition of schizont to ring stage transition at 2 and 4 times IC50 measured after 12 hrs by flow cytometric analysis", "assay_type": "functional, organism-based", "method_in_brief": "(§1)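 Synchronised 3D7 cultures received compound at ring (2-4 h), trophozoite (24-26 h) or schizont (36-38 h) stage. Dosing was 4×, 2×, 1× and 0.25× the IC50 estimated from the 3D7 dose-response. Samples were harvested about 12 h later, and stage progression and morphology were monitored by flow cytometry and microscopy.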"}, "Plasmodium falciparum [6]": {"tested_on": "Plasmodium falciparum", "test": "Antiplasmodial activity against Plasmodium falciparum 3D7 infected in human RBCs assessed as inhibition of trophozoite to schizont stage transition at 2 and 4 times IC50 measured after 12 hrs by flow cytometric analysis", "assay_type": "functional, organism-based", "method_in_brief": "as §1"}, "Plasmodium falciparum [7]": {"tested_on": "Plasmodium falciparum", "test": "Antiplasmodial activity against Plasmodium falciparum 3D7 infected in human RBCs assessed as inhibition of ring to trophozoite stage transition at 4 times IC50 measured after 12 hrs by flow cytometric analysis", "assay_type": "functional, organism-based", "method_in_brief": "as §1"}, "Plasmodium falciparum [8]": {"tested_on": "Plasmodium falciparum", "test": "Antiplasmodial activity against Plasmodium falciparum 3D7 infected in human RBCs assessed as inhibition of trophozoite to schizont stage transition at 0.25 to 4 times IC50 measured after 12 hrs by flow cytometric analysis", "assay_type": "functional, organism-based", "method_in_brief": "as §1"}, "Plasmodium falciparum [9]": {"tested_on": "Plasmodium falciparum", "test": "Antiplasmodial activity against Plasmodium falciparum 3D7 infected in human RBCs assessed as inhibition of ring to trophozoite stage transition at 0.25 to 4 times IC50 measured after 12 hrs by flow cytometric analysis", "assay_type": "functional, organism-based", "method_in_brief": "as §1"}, "Plasmodium falciparum [10]": {"tested_on": "Plasmodium falciparum", "test": "Antiplasmodial activity against Plasmodium falciparum 3D7 infected in human RBCs assessed as inhibition of schizont to ring stage transition at 4 times IC50 measured after 12 hrs by flow cytometric analysis", "assay_type": "functional, organism-based", "method_in_brief": "as §1"}, "Plasmodium falciparum [11]": {"tested_on": "Plasmodium falciparum", "test": "Antiplasmodial activity against Plasmodium falciparum 3D7 infected in human RBCs assessed as inhibition of merozoite maturation at schizont stage at IC50 by Giemsa-staining based microscopic analysis", "assay_type": "functional, organism-based"}, "Plasmodium falciparum [12]": {"tested_on": "Plasmodium falciparum", "test": "Antiplasmodial activity against Plasmodium falciparum 3D7 infected in human RBCs assessed as inhibition of schizont to ring stage transition at 1 to 4 times IC50 measured after 12 hrs by flow cytometric analysis", "assay_type": "functional, organism-based", "method_in_brief": "as §1"}},
  "note": "Activity calls are given as the source filed them. The calls are words filed in the database; no cut-off is given here.",
  "data": [
    {"smiles": "C(=N\\Nc1nncc2ccccc12)/C1CC1", "values": [
      {"measurement": "inhibition", "setting": "Plasmodium falciparum [1]", "value": "Active"}
    ]},
    {"smiles": "Cc1[nH]c2ccccc2c1/C=N/Nc1nncc2ccccc12", "values": [
      {"measurement": "Ratio IC50", "setting": "[2]", "value": 16.42},
      {"measurement": "IC50", "setting": "MDCK", "value": "> 200", "unit": "µM"},
      {"measurement": "IC50", "setting": "Plasmodium falciparum [3]", "value": 5.98, "unit": "µM"},
      {"measurement": "IC50", "setting": "Plasmodium falciparum [4]", "value": 12.2, "unit": "µM"},
      {"measurement": "inhibition", "setting": "Plasmodium falciparum [5]", "value": "Active"},
      {"measurement": "inhibition", "setting": "Plasmodium falciparum [6]", "value": "Active"},
      {"measurement": "inhibition", "setting": "Plasmodium falciparum [7]", "value": "Active"}
    ]},
    {"smiles": "C(=N\\Nc1nncc2ccccc12)/c1c[nH]c2ccccc12", "values": [
      {"measurement": "Ratio IC50", "setting": "[2]", "value": 14.56},
      {"measurement": "inhibition", "setting": "Plasmodium falciparum [8]", "value": "inactive"},
      {"measurement": "IC50", "setting": "MDCK", "value": "> 200", "unit": "µM"},
      {"measurement": "IC50", "setting": "Plasmodium falciparum [3]", "value": 6.66, "unit": "µM"},
      {"measurement": "IC50", "setting": "Plasmodium falciparum [4]", "value": 13.7, "unit": "µM"},
      {"measurement": "inhibition", "setting": "Plasmodium falciparum [9]", "value": "inactive"},
      {"measurement": "inhibition", "setting": "Plasmodium falciparum [10]", "value": "Active"}
    ]},
    {"smiles": "Cc1cc(/C=N/Nc2nncc3ccccc23)c([N+](=O)[O-])cc1C", "values": [
      {"measurement": "inhibition", "setting": "Plasmodium falciparum [1]", "value": "Active"}
    ]},
    {"smiles": "CS(=O)(=O)c1ccc(/C=N/Nc2nncc3ccccc23)cc1", "values": [
      {"measurement": "inhibition", "setting": "Plasmodium falciparum [1]", "value": "Active"}
    ]},
    {"smiles": "C(=N\\Nc1nncc2ccccc12)/c1ccc2c(c1)CCO2", "values": [
      {"measurement": "inhibition", "setting": "Plasmodium falciparum [1]", "value": "Active"}
    ]},
    {"smiles": "Cn1ccnc1/C=N/Nc1nncc2ccccc12", "values": [
      {"measurement": "Ratio IC50", "setting": "[2]", "value": 57.22},
      {"measurement": "inhibition", "setting": "Plasmodium falciparum [8]", "value": "inactive"},
      {"measurement": "IC50", "setting": "MDCK", "value": "> 200", "unit": "µM"},
      {"measurement": "inhibition", "setting": "Plasmodium falciparum [11]", "value": "Active"},
      {"measurement": "inhibition", "setting": "Plasmodium falciparum [12]", "value": "Active"},
      {"measurement": "IC50", "setting": "Plasmodium falciparum [3]", "value": 2.23, "unit": "µM"},
      {"measurement": "IC50", "setting": "Plasmodium falciparum [4]", "value": 3.5, "unit": "µM"},
      {"measurement": "inhibition", "setting": "Plasmodium falciparum [9]", "value": "inactive"}
    ]},
    {"smiles": "C(=N\\Nc1nncc2ccccc12)/c1c(-c2ccccc2)[nH]c2ccccc12", "values": [
      {"measurement": "Ratio IC50", "setting": "[2]", "value": 57.31},
      {"measurement": "IC50", "setting": "MDCK", "value": "> 200", "unit": "µM"},
      {"measurement": "IC50", "setting": "Plasmodium falciparum [3]", "value": 2.43, "unit": "µM"},
      {"measurement": "IC50", "setting": "Plasmodium falciparum [4]", "value": 3.49, "unit": "µM"},
      {"measurement": "inhibition", "setting": "Plasmodium falciparum [9]", "value": "inactive"},
      {"measurement": "inhibition", "setting": "Plasmodium falciparum [5]", "value": "Active"},
      {"measurement": "inhibition", "setting": "Plasmodium falciparum [6]", "value": "Active"}
    ]},
    {"smiles": "O=c1cc(/C=N/Nc2nncc3ccccc23)oc2ccccc12", "values": [
      {"measurement": "inhibition", "setting": "Plasmodium falciparum [1]", "value": "Active"}
    ]},
    {"smiles": "Oc1ccc(Cl)cc1/C=N\\Nc1nncc2ccccc12", "values": [
      {"measurement": "Ratio IC50", "setting": "[2]", "value": 60.75},
      {"measurement": "inhibition", "setting": "Plasmodium falciparum [8]", "value": "inactive"},
      {"measurement": "IC50", "setting": "MDCK", "value": "> 100", "unit": "µM"},
      {"measurement": "inhibition", "setting": "Plasmodium falciparum [11]", "value": "Active"},
      {"measurement": "IC50", "setting": "Plasmodium falciparum [3]", "value": 1.69, "unit": "µM"},
      {"measurement": "IC50", "setting": "Plasmodium falciparum [4]", "value": 1.65, "unit": "µM"},
      {"measurement": "inhibition", "setting": "Plasmodium falciparum [9]", "value": "inactive"},
      {"measurement": "inhibition", "setting": "Plasmodium falciparum [5]", "value": "Active"}
    ]}
  ]
}
